From ChEMBL document CHEMBL3352538, “Vascular L-type Ca²⁺ channel blocking activity of sulfur-containing indole alkaloids from Glycosmis petelotii” (J Nat Prod, 2014)

How the values were obtained:
[1] = biological target: T1, Voltage-gated L-type calcium channel (Rattus norvegicus, UniProt P22002+Q02485+P27732); assay: Inhibition of L-type calcium channel in endothelium-intact Wistar rat aorta rings assessed as relaxation of 0.3 uM phenylephrine-induced contraction
[2] = biological target: T1, Voltage-gated L-type calcium channel; assay: Inhibition of L-type calcium channel in Wistar rat aorta rings assessed as relaxation of phenylephrine-induced contraction in Ca2+ free medium
Procedure, shortened: (§1)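 Rings in Ca2+-free PSS with 1 mM EGTA for 15 min, then 30 min incubation with vehicle or alkaloid. Contraction to 10 μM phenylephrine reflects sarcoplasmic reticulum Ca2+ release; 3.5 mM Ca2+ is then re-added with phenylephrine still present to index Ca2+ influx. Washed 45 min and repeated at a higher concentration. Expressed as % of 0.3 μM phenylephrine contraction in PSS.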

[3] = biological target: T1, Voltage-gated L-type calcium channel; assay: Inhibition of L-type calcium channel in Wistar rat aorta rings assessed as relaxation of phenylephrine-induced contraction in Ca2+ restored medium
Procedure, shortened: as §1

[4] = biological target: T1, Voltage-gated L-type calcium channel; assay: Inhibition of L-type calcium channel in endothelium-denuded Wistar rat aorta rings assessed as relaxation of phenylephrine-induced contraction; conditions: for inhibition (INH): rat
[5] = biological target: T1, Voltage-gated L-type calcium channel; assay: Inhibition of L-type calcium channel in endothelium-denuded Wistar rat aorta rings assessed as relaxation of 60 mM K+-induced contraction; conditions: for inhibition (INH): rat
[6] = biological target: T1, Voltage-gated L-type calcium channel; assay: Inhibition of L-type calcium channel in endothelium-denuded Wistar rat aorta rings depolarized with 60 mM K+ solution assessed as relaxation of Ca2+-induced contraction
Procedure, shortened: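 Endothelium-denuded rings stimulated with 60 mM K+ for 15 min, then washed 90 min in Ca2+-free PSS with 1 mM EGTA, and stores emptied with 0.3 μM phenylephrine. Depolarized in Ca2+-free 60 mM K+ PSS, then cumulative Ca2+ (0.03−3 mM). Test substance or vehicle present 30 min before and throughout.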

[7] = biological target: T1, Voltage-gated L-type calcium channel; assay: Inhibition of L-type calcium channel in endothelium-denuded Wistar rat aorta rings assessed as relaxation of 30 mM K+-induced contraction
Procedure, shortened: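 Endothelium-denuded rat aorta rings, isometric tension, equilibrated 60 min in PSS gassed with 95% O2/5% CO2 (pH 7.4). Contracted with 0.3 μM phenylephrine, or 30 or 60 mM K+ (KCl replacing NaCl).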

[8] = biological target: T1, Voltage-gated L-type calcium channel; assay: Inhibition of L-type calcium channel in endothelium-denuded Wistar rat aorta rings depolarized with 60 mM K+ solution assessed as relaxation of Ca2+-induced contraction at 43 and 128 uM in presence of 10 nM calcium channel agonist (S)-(-)Bay K 8644
Procedure, shortened: (§2)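 Following the cumulative Ca2+ (0.03−3 mM) curve in endothelium-denuded rings depolarized with Ca2+-free 60 mM K+ PSS, with compound or vehicle present from 30 min beforehand, 10 nM (S)-(−)-Bay K 8644 was added after the last Ca2+ addition. Tone expressed as % of the response to 60 mM K+; mean ± SE, n = 4−17.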

[9] = biological target: T1, Voltage-gated L-type calcium channel; assay: Inhibition of L-type calcium channel in endothelium-denuded Wistar rat aorta rings depolarized with 60 mM K+ solution assessed as relaxation of Ca2+-induced contraction at 12 and 40 uM in presence of 10 nM calcium channel agonist (S)-(-)Bay K 8644
Procedure, shortened: as §2

[10] = biological target: T1, Voltage-gated L-type calcium channel; assay: Inhibition of L-type calcium channel in Wistar rat tail artery myocytes assessed as reduction in L-type Ba(2+) current at Vh of -50 mV; conditions: for inhibition (INH): rat

Row | pIC50 [1] | inhibition (INH) [2] | inhibition (INH) [3] | pIC50 [4] | inhibition (INH) [4] | pIC50 [5] | inhibition (INH) [5] | inhibition (INH) [6] | pIC50 [7] | inhibition (INH) [8] | inhibition (INH) [9] | IC50 [10] [µM] | SMILES | inhibition (INH) [10] | inhibition (INH) ([1]; rat)
1 | 4.2 | Not Active | Active | 4.3 | Dose-dependent effect | 4.1 | Dose-dependent effect | Dose-dependent effect | 3.9 | Not Active | – | – | CSC(=O)NCCc1c[nH]c2ccccc12 | – | –
2 | 4.4 | Not Active | – | 4.7 | Dose-dependent effect | 4.8 | Dose-dependent effect | Dose-dependent effect | 4.5 | – | Not Active | 251 | CSC(=O)N(C)CCc1c[nH]c2ccccc12 | Dose-dependent effect | –

Row | SMILES | pIC50 [1] | inhibition (INH) [2] | inhibition (INH) [3] | pIC50 [4] | inhibition (INH) [4] | pIC50 [5] | inhibition (INH) [5] | inhibition (INH) [6] | pIC50 [7] | inhibition (INH) [8] | inhibition (INH) [9] | IC50 [10] [µM] | inhibition (INH) [10] | inhibition (INH) ([1]; rat)
3 | COc1ccc(CCN(C)CCCC(C#N)(c2ccc(OC)c(OC)c2)C(C)C)cc1OC (stereo not given) | – | – | – | – | Dose-dependent effect | – | Dose-dependent effect | – | – | – | – | – | Dose-dependent effect | Dose-dependent effect
